Holding throughout (format): functional
The nature of test [1]: Cytotoxicity against human Hs578T cells assessed as growth inhibition at 10 uM after 48 hrs by SRB assay. The following applies: Hs-578T, read-out: GI. In short, it runs like this: (§1)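 NCI-60 one-dose primary screen run by the NCI Drug Evaluation Branch across the full 60-line panel. Single high-dose treatment with 48 h continuous drug exposure. Cell growth estimated by sulforhodamine B protein staining. Results given as percent growth of treated cells and expressed as percentage growth inhibition.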

Test [2] relates to Staphylococcus aureus. The test can be described thus: Antibacterial activity against Staphylococcus aureus ATCC 6538 assessed as growth inhibition at 1 mg/mL after 24 hrs by agar-cup diffusion method. To be noted: ATCC 6538, 24 h, read-out: DIZ. Summed up:
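Agar-cup diffusion: 1 mL of 6 h broth culture seeded per 100 mL molten sterile agar at 45 °C and poured into plates. 8 mm cups cut, each filled with 0.1 mL of 1 mg/mL test solution. Incubated 37 °C for 24 h, 48 h for C. albicans. DMSO control per organism. Inhibition zone diameter in mm, mean of three measurements.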

Test [3] relates to NCI-H522. The experiment in a line: Cytotoxicity against human NCI-H522 cells assessed as growth inhibition at 10 uM after 48 hrs by SRB assay. To be noted: NCI-H522, 48 h, read-out: GI. Summed up:
as §1

Test [4] concerns SNB-75. The experiment in a line: Cytotoxicity against human SNB75 cells assessed as growth inhibition at 10 uM after 48 hrs by SRB assay. To be noted: SNB-75, 48 h, read-out: GI. Summed up:
as §1

Test [5] deals with NCI-H322M. The test can be described thus: Cytotoxicity against human NCI-H322M cells assessed as growth inhibition at 10 uM after 48 hrs by SRB assay. To be noted: read-out: GI. Summed up:
as §1

Test [6] has as its system Candida albicans. The test can be described thus: Antifungal activity against Candida albicans ATCC 10231 assessed as growth inhibition after 48 hrs by two-fold serial dilution assay. The following applies: ATCC 10231, 48 h. Summed up:
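Twofold serial broth dilution run on compounds giving inhibition zones of 13 mm or more. Organisms pre-grown in suitable broth at 37 °C, 24 h for bacteria and 48 h for fungi. Dilution series 200, 100, 50, 25, 12.5, 6.25. Each 5 mL tube inoculated with 0.1 mL and incubated 37 °C for 48 h. Tubes scored for presence or absence of growth.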

For test [7], the system named is T47D. The test can be described thus: Cytotoxicity against human T47D cells assessed as growth inhibition at 10 uM after 48 hrs by SRB assay. The following applies: read-out: GI. Summed up:
as §1

Test [8] relates to U-251. The experiment in a line: Cytotoxicity against human U251 cells assessed as growth inhibition at 10 uM after 48 hrs by SRB assay. The following applies: U-251, 48 h, read-out: GI. In short, it runs like this: as §1
Test [9] concerns MCF7. The test can be described thus: Cytotoxicity against human MCF7 cells assessed as growth inhibition at 10 uM after 48 hrs by SRB assay. The following applies: MCF7, 48 h, read-out: GI. In short, it runs like this: as §1
Test [10] has as its system Staphylococcus aureus. The test can be described thus: Bactericidal activity against Staphylococcus aureus ATCC 6538 after 18 hrs. The following applies: ATCC 6538, 18 h. In short, it runs like this: (§2)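 Continuation of the broth-dilution MIC test. A loopful from each tube without visible growth spread on a quarter of a Mueller-Hinton agar plate and incubated 18 h. Lowest concentration giving no growth on subculture taken as the MBC.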

Test [11] deals with HCC 2998. The experiment in a line: Cytotoxicity against human HCC2998 cells assessed as growth inhibition at 10 uM after 48 hrs by SRB assay. The following applies: HCC 2998, 48 h, read-out: GI. In short, it runs like this:
as §1

Test [12] relates to MOLT-4. The test can be described thus: Cytotoxicity against human MOLT4 cells assessed as growth inhibition at 10 uM after 48 hrs by SRB assay. To be noted: MOLT-4, 48 h, read-out: GI. Summed up: as §1
Test [13] has as its system Candida albicans. The test can be described thus: Fungicidal activity against Candida albicans ATCC 10231 after 18 hrs. To be noted: ATCC 10231, 18 h. In short, it runs like this: as §2
Test [14] has as its system Bacillus spizizenii. The test can be described thus: Bactericidal activity against Bacillus subtilis ATCC 6633 after 18 hrs. To be noted: ATCC 6633, 18 h. Summed up:
as §2

The subject of test [15] is Pseudomonas aeruginosa. The test can be described thus: Bactericidal activity against Pseudomonas aeruginosa ATCC 27853 after 18 hrs. The following applies: ATCC 27853, 18 h. In short, it runs like this: as §2

≈ marks a conversion by molar mass, not a printed value. A value given as a limit tells only on which side of the number the result lay.

In the case of `Cc1nc(N)sc1C(=O)Nc1ccc(F)cc1`, the inhibition of growth at 10 µM is 14.2% in test [1]; 9.55% in [3]; 5.4% in test [4]; 2.56% in [5]; less than 10% in [7]; 5.77% in test [8]. The inhibition of growth at 10 µM is 2.21% in test [9], 11.8% in test [11] and less than 10% in test [12]. Besides, in [2], the zone of inhibition at 1000 µg/mL is more than 13 mm. For the same compound, in test [6], the MIC was found to be 100 µg/mL (≈ 398 µM). Moreover, the MBC in test [10] was found to be 25 µg/mL (≈ 99.5 µM); in test [14], 50 µg/mL (≈ 199 µM). For the same compound, the MFC in [13] worked out at 100 µg/mL (≈ 398 µM).

Consider `CCOC(=O)c1sc(NC(=O)c2cc(OC)c(OC)c(OC)c2)nc1C`, for which the inhibition of growth at 10 µM was 11.2% in test [1]; 32.6% in test [3]; 2.51% in test [4]; less than 10% in [5]; less than 10% in test [7]; less than 10% in test [8]. For the same compound, the results for the inhibition of growth at 10 µM in [9], in [11] and in test [12] were 12.5%, 42.7% and 12.4%, respectively. The zone of inhibition at 1000 µg/mL in test [2] was more than 13 mm. In addition, the MBC in [10] stood at 6.25 µg/mL (≈ 16.4 µM); in test [14] it was 50 µg/mL (≈ 131 µM); in test [15] it was 100 µg/mL (≈ 263 µM).

Consider `CCOC(=O)c1sc(NC(=O)Nc2ccccc2)nc1C`, for which the inhibition of growth at 10 µM was 6.4% in test [1]; 2.64% in test [3]; 47.2% in [4]; less than 10% in test [5]; 12.6% in test [7]; 9.58% in [8]. The figures for the inhibition of growth at 10 µM in [9], in [11] and in test [12] were 7.17%, 27.4% and 23.7%, respectively. Also, the zone of inhibition at 1000 µg/mL in [2] is more than 13 mm. Besides, in test [6], the MIC is 25 µg/mL (≈ 81.9 µM). For the same compound, the MBC in test [10] turned out to be 25 µg/mL (≈ 81.9 µM); in test [14], 50 µg/mL (≈ 164 µM); in [15], 100 µg/mL (≈ 327 µM). The compound also returned an MFC in test [13] of 25 µg/mL (≈ 81.9 µM).

As for `CCOC(=O)c1sc(NS(=O)(=O)c2ccccc2)nc1C`, the inhibition of growth at 10 µM in test [1] is less than 10%; in test [3] it was less than 10%; in test [4], 3.91%; in test [5], less than 10%; in test [7], less than 10%; in test [8], less than 10%. In addition, the inhibition of growth at 10 µM in [9] was less than 10%; in test [11], 72.5%; in test [12], 24.4%. Also, in test [2], the zone of inhibition at 1000 µg/mL was more than 13 mm. The MBC came to 25 µg/mL (≈ 76.6 µM) in [10], 100 µg/mL (≈ 306 µM) in [14] and 200 µg/mL (≈ 613 µM) in test [15].

On to `Cc1nc(NC(=S)Nc2ccc(F)cc2)sc1C(=O)NN`, for which the inhibition of growth at 10 µM is 2.23% in [1]; less than 10% in test [3]; 7.19% in [4]; 15.1% in test [5]; 2.52% in test [7]; 5.41% in test [8]. Further, the inhibition of growth at 10 µM was less than 10% in test [9], 10.5% in [11] and less than 10% in [12]. In addition, the zone of inhibition at 1000 µg/mL in test [2] is more than 13 mm. The MIC in test [6] amounted to 12.5 µg/mL (≈ 38.4 µM). Besides, the MBC came to 6.25 µg/mL (≈ 19.2 µM) in [10], 12.5 µg/mL (≈ 38.4 µM) in test [14] and 50 µg/mL (≈ 154 µM) in test [15]. For the same compound, in test [13], the MFC is 12.5 µg/mL (≈ 38.4 µM).

As for `Cc1nc(NC(=O)NC2CCCCC2)sc1C(=O)NN`, the inhibition of growth at 10 µM in [1] is less than 10%; in test [3], 99.5%; in test [4] it was less than 10%; in test [5], less than 10%; in [7], less than 10%; in test [8] it was 2.59%. The inhibition of growth at 10 µM in test [9], in test [11] and in [12] was less than 10% in each case. The zone of inhibition at 1000 µg/mL in [2] was more than 13 mm. The MIC in test [6] was 50 µg/mL (≈ 168 µM). Further, the MBC in test [10] was 50 µg/mL (≈ 168 µM); in test [14], 100 µg/mL (≈ 336 µM); in test [15], 200 µg/mL (≈ 673 µM). In addition, in test [13], the MFC was found to be 100 µg/mL (≈ 336 µM).

For the compound `CCOC(=O)c1sc(NC(=O)NC2CCCCC2)nc1C`, the inhibition of growth at 10 µM was 8.4% in test [1]; less than 10% in [3]; less than 10% in test [4]; less than 10% in test [5]; 4.11% in test [7]; less than 10% in test [8]. Further, the values for the inhibition of growth at 10 µM in test [9], in test [11] and in test [12] were 12.7%, less than 10% and 12.3%, respectively. For the same compound, the zone of inhibition at 1000 µg/mL in test [2] was more than 13 mm. The MBC in [10] was 50 µg/mL (≈ 161 µM); in test [14] it was 100 µg/mL (≈ 321 µM).

As to `Cc1nc(NC(=O)Nc2ccccc2)sc1C(=O)NN`, the inhibition of growth at 10 µM was 2.83% in test [1]; 63.4% in test [3]; less than 10% in [4]; 22% in [5]; less than 10% in test [7]; less than 10% in test [8]. In addition, the inhibition of growth at 10 µM in test [9] is 2.96%; in test [11], 6.85%; in test [12], less than 10%. In test [2], the zone of inhibition at 1000 µg/mL was more than 13 mm. Moreover, in test [6], the MIC amounted to 25 µg/mL (≈ 85.8 µM). Besides, the MBC in test [10] was found to be 12.5 µg/mL (≈ 42.9 µM); in test [14] it was 25 µg/mL (≈ 85.8 µM); in test [15] it was 100 µg/mL (≈ 343 µM). In [13], this compound displayed an MFC of 25 µg/mL (≈ 85.8 µM).

Values taken from ChEMBL document CHEMBL3124924, “Bifunctional ethyl 2-amino-4-methylthiazole-5-carboxylate derivatives: synthesis and in vitro biological evaluation as antimicrobial and anticancer agents” (2014).
